This note sets out measurements from ChEMBL document CHEMBL1125386, “Small atrial natriuretic peptide analogues: design, synthesis, and structural requirements for guanylate cyclase activation” (J Med Chem, 1992).

The species entered for data set [1] is Oryctolagus cuniculus. Put plainly: Compound was evaluated for the intrinsic vasorelaxation (i.vr) in a standard tissue bath preparation using rabbit aortic rings precontracted with histamine. Type of data set: functional, Aorta. Summed up: (§1)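 Rabbit aortic rings (4–5 mm) in Krebs-Henseleit buffer, gassed 95:5 O2/CO2, pH 7.4, isometric tension, baseline 2 g held 2 h. Rings contracted with 3 μM histamine, then six cumulative half-log peptide increments over 90 min, range 10⁻⁸ to 10⁻⁴ M. Triplicate determinations.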

For data set [2], the species on record is Oryctolagus cuniculus. Put plainly: In vitro vasorelaxant potency at dose 10 e -8 to 10 e-4 M using rabbit aortic rings precontracted with histamine. Type of data set: functional. The conditions noted are these: Aorta. An outline of the steps:
as §1

Data set [3] has as its system Atrial natriuretic peptide receptor 1 (Oryctolagus cuniculus). Put plainly: Binding affinity towards the low-affinity site atrionatriuretic peptide receptor 1 of rabbit adrenal membrane.
The nature of data set [4]: (§2) In vitro Biological half-life in crude homogenate of rabbit renal cortex. Type of data set: ADME, tissue-based, Oryctolagus cuniculus.
Data set [5] can be described thus: as §2. Type of data set: ADME, Oryctolagus cuniculus.

Where a SMILES comes first, the peptide text is derived from it. Bridges are numbered along the chain shown (N, C = ends). A value given as a limit tells only on which side of the number the result lay.

Broadly, the EC50 is the concentration needed to bring the measured effect to its halfway point. Read a low EC50 as higher potency in that assay. By half-life is commonly meant how long it takes for the measured level to halve. Lower therefore signals fast loss.

On to `NC(=O)C[C@H](N)C(=O)N[C@@H](CO)C(=O)N[C@@H](Cc1ccccc1)C(=O)N[C@@H](CCCN=C(N)N)C(=O)O` (H-NSFR-OH), for which, in the data set filed under Oryctolagus cuniculus [1], the Intrinsic vasorelaxation was 0.16 fraction of rANP max.

Consider `CC[C@H](C)[C@@H]1NC(=O)[C@H](CCCN=C(N)N)NC(=O)CNC(=O)CNC(=O)[C@H](Cc2ccccc2)NC(=O)[C@@H](CC2CCCCC2)NC(=O)[C@@H](NC(=O)[C@H](CO)NC(=O)[C@@H](N)CO)CSSC[C@@H](C(=O)N[C@@H](Cc2ccccc2)C(=O)N[C@@H](CCCN=C(N)N)C(=O)O)NC(=O)[C@H]([C@@H](C)CC)NC(=O)[C@H](CCCN=C(N)N)NC(=O)[C@H](CC(=O)O)NC1=O`, for which, in the data set filed under Oryctolagus cuniculus [2], the EC50 was found to be 430 nM.

As for H-FGGRIDRI-OH, the Intrinsic vasorelaxation in the data set listed under Oryctolagus cuniculus [1] is 0.57 fraction of rANP max.

In turn, `CC[C@H](C)[C@@H]1NC(=O)[C@H](CCCN=C(N)N)NC(=O)[C@H](CC(=O)O)NC(=O)[C@H]([C@@H](C)CC)NC(=O)[C@H](CCCN=C(N)N)NC(=O)CNC(=O)CNC(=O)[C@H](Cc2ccccc2)NC(=O)[C@@H](NC(=O)[C@H](CO)NC(=O)[C@@H](N)CO)CSSC[C@@H](C(=O)O)NC1=O` (H-SSCFGGRIDRIC-OH; disulfide 3-12) yielded an EC50 in the data set filed under Oryctolagus cuniculus [2] of 5200 nM.

In turn, `CC[C@H](C)[C@@H]1NC(=O)[C@H](CCCN=C(N)N)NC(=O)CNC(=O)CNC(=O)[C@H](Cc2ccccc2)NC(=O)[C@@H](N)CSSC[C@@H](C(=O)N[C@@H](Cc2ccccc2)C(=O)N[C@@H](CCCN=C(N)N)C(=O)O)NC(=O)[C@H]([C@@H](C)CC)NC(=O)[C@H](CCCN=C(N)N)NC(=O)[C@H](CC(=O)O)NC1=O` (H-CFGGRIDRICFR-OH; disulfide 1-10) showed an EC50 in the data set listed under Oryctolagus cuniculus [2] of 4900 nM.

As to `CC[C@H](C)[C@@H]1NC(=O)[C@H](CCCN=C(N)N)NC(=O)CNC(=O)CNC(=O)[C@H](Cc2ccccc2)NC(=O)CCNC(=O)[C@@H](NC(=O)[C@H](CO)NC(=O)[C@@H](N)CO)CSSC[C@@H](C(=O)N[C@@H](Cc2ccccc2)C(=O)N[C@@H](CCCN=C(N)N)C(=O)O)NC(=O)[C@H]([C@@H](C)CC)NC(=O)[C@H](CCCN=C(N)N)NC(=O)[C@H](CC(=O)O)NC1=O`, the EC50 in the data set listed under Oryctolagus cuniculus [2] was 1800 nM.

As for `CC[C@H](C)[C@@H]1NC(=O)[C@@H](CCCN=C(N)N)NC(=O)CNC(=O)CNC(=O)[C@@H](Cc2ccccc2)NC(=O)C(C)NC(=O)[C@H](NC(=O)[C@H](CO)NC(=O)[C@@H](N)CO)CSSC[C@H](C(=O)N[C@H](Cc2ccccc2)C(=O)N[C@H](CCCN=C(N)N)C(=O)O)NC(=O)[C@@H]([C@@H](C)CC)NC(=O)[C@H](CCCN=C(N)N)NC(=O)[C@@H](CC(=O)O)NC1=O` (stereo in doubt), in the data set filed under Oryctolagus cuniculus [2], the EC50 is 360 nM. This molecule gave a KL in data set [3] of 710 nM. This molecule also yielded a half-life in data set [4] of 5.3 min.

As to `CC[C@H](C)[C@@H]1NC(=O)[C@H](CCCN=C(N)N)NC(=O)CNC(=O)CNC(=O)[C@H](Cc2ccccc2)NC(=O)[C@@H](NC(=O)[C@H](CO)NC(=O)[C@@H](N)CO)CSSC[C@@H](C(=O)O)NC(=O)[C@H](CCCN=C(N)N)NC(=O)[C@H](Cc2ccccc2)NC(=O)[C@H]([C@@H](C)CC)NC(=O)[C@H](CCCN=C(N)N)NC(=O)[C@H](CC(=O)O)NC1=O`, in the data set filed under Oryctolagus cuniculus [2], the EC50 was determined as 2000 nM. Also, the half-life in data set [5] is under 2 min.

In the data set filed under Oryctolagus cuniculus [2], `CC[C@H](C)[C@@H]1NC(=O)[C@@H](CCCN=C(N)N)NC(=O)CNC(=O)CNC(=O)[C@@H](Cc2ccccc2)NC(=O)C(C(C)C)NC(=O)[C@H](NC(=O)[C@H](CO)NC(=O)[C@@H](N)CO)CSSC[C@H](C(=O)N[C@H](Cc2ccccc2)C(=O)N[C@H](CCCN=C(N)N)C(=O)O)NC(=O)[C@@H]([C@@H](C)CC)NC(=O)[C@H](CCCN=C(N)N)NC(=O)[C@@H](CC(=O)O)NC1=O` (stereo in doubt) came in with an EC50 of 24 nM. In data set [3], this molecule registered a KL of 130 nM.

In the data set listed under Oryctolagus cuniculus [2], `CC[C@H](C)[C@@H]1NC(=O)[C@H](CCCN=C(N)N)NC(=O)CNC(=O)CNC(=O)[C@@H](Cc2ccccc2)NC(=O)[C@@H](NC(=O)[C@H](CO)NC(=O)[C@@H](N)CO)CSSC[C@@H](C(=O)N[C@@H](Cc2ccccc2)C(=O)N[C@@H](CCCN=C(N)N)C(=O)O)NC(=O)[C@H]([C@@H](C)CC)NC(=O)[C@H](CCCN=C(N)N)NC(=O)[C@H](CC(=O)O)NC1=O` displayed an EC50 of over 10000 nM. The same molecule registered a half-life in data set [4] of 5.8 min.

`CC[C@H](C)[C@@H]1NC(=O)[C@H](CCCN=C(N)N)NC(=O)[C@H](CC(=O)O)NC(=O)[C@H]([C@@H](C)CC)NC(=O)[C@H](CCCN=C(N)N)NC(=O)CNC(=O)CNC(=O)[C@H](Cc2ccccc2)NC(=O)[C@@H](N)CSSC[C@@H](C(=O)O)NC1=O` (H-CFGGRIDRIC-OH; disulfide 1-10) yielded an EC50 in the data set listed under Oryctolagus cuniculus [2] of 3800 nM.

In turn, `CC[C@H](C)[C@@H]1NC(=O)[C@H](CCCN=C(N)N)NC(=O)CNC(=O)CNC(=O)[C@H](Cc2ccccc2)NC(=O)CN(C)C(=O)[C@@H](NC(=O)[C@H](CO)NC(=O)[C@@H](N)CO)CSSC[C@@H](C(=O)N[C@@H](Cc2ccccc2)C(=O)N[C@@H](CCCN=C(N)N)C(=O)O)NC(=O)[C@H]([C@@H](C)CC)NC(=O)[C@H](CCCN=C(N)N)NC(=O)[C@H](CC(=O)O)NC1=O` showed an EC50 in the data set filed under Oryctolagus cuniculus [2] of over 1000 nM.

`CC[C@H](C)[C@@H]1NC(=O)[C@H](CCCN=C(N)N)NC(=O)CNC(=O)CNC(=O)[C@H](Cc2ccccc2)NC(=O)[C@@H](NC(=O)[C@H](CO)NC(=O)[C@@H](N)CO)CSSC[C@@H](C(=O)N[C@@H](CC(N)=O)C(=O)N[C@@H](CO)C(=O)O)NC(=O)[C@H]([C@@H](C)CC)NC(=O)[C@H](CCCN=C(N)N)NC(=O)[C@H](CC(=O)O)NC1=O` (H-SSCFGGRIDRICNS-OH; disulfide 3-12) yielded an EC50 in the data set filed under Oryctolagus cuniculus [2] of over 10000 nM.

Molecule `CC[C@H](C)[C@@H]1NC(=O)[C@H](CCCN=C(N)N)NC(=O)CNC(=O)CNC(=O)[C@H](Cc2ccccc2)NC(=O)[C@@H](NC(=O)[C@H](CO)NC(=O)[C@@H](N)CO)CSSC[C@@H](C(=O)N[C@@H](Cc2ccccc2)C(=O)N[C@@H](CCCN=C(N)N)C(=O)O)NC(=O)[C@H]([C@@H](C)CC)NC(=O)[C@H](CCCN=C(N)N)NC(=O)[C@H](CC(=O)O)NC1=O` returned an EC50 in the data set filed under Oryctolagus cuniculus [2] of 3000 nM. The same molecule returned a half-life in data set [4] of 4.7 min.

For the molecule H-RIDRIG-OH, in the data set listed under Oryctolagus cuniculus [1], the Intrinsic vasorelaxation is 0.7 fraction of rANP max.

Consider H-SSCFG-OH, for which the Intrinsic vasorelaxation in the data set filed under Oryctolagus cuniculus [1] is 0.03 fraction of rANP max.

`CC[C@H](C)[C@@H]1NC(=O)[C@H](CCCN=C(N)N)NC(=O)CNC(=O)CNC(=O)[C@H](Cc2ccccc2)NC(=O)CNC(=O)[C@@H](NC(=O)[C@H](CO)NC(=O)[C@@H](N)CO)CSSC[C@@H](C(=O)N[C@@H](Cc2ccccc2)C(=O)N[C@@H](CCCN=C(N)N)C(=O)O)NC(=O)[C@H]([C@@H](C)CC)NC(=O)[C@H](CCCN=C(N)N)NC(=O)[C@H](CC(=O)O)NC1=O` displayed an EC50 in the data set filed under Oryctolagus cuniculus [2] of 120 nM. In data set [4], this molecule had a half-life of 3.2 min.

Turning to H-SSCFGGR-OH, the Intrinsic vasorelaxation in the data set filed under Oryctolagus cuniculus [1] was 0 fraction of rANP max.
